In ChEMBL document CHEMBL1123192 (J Med Chem, 1986):
Values belong to the compound of their own block, whether it stands above or below them.

Legend:
Rattus norvegicus [1] = test: Maximal change in heart rate (HR) measured as % change from pretreatment value at dose of 10 mg/kg in SHR; format: functional
Procedure, shortened: (§1)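 Spontaneously hypertensive rats; test agent dissolved or dispersed in 0.5% methylcellulose and given by gastric gavage at 5 mL/kg after a 1-h equilibration. Doses ranged from 1 to 100 mg/kg, with 4–8 animals per dose. MABP and HR were monitored for 4 h. Pretreatment values and maximal % change were recorded, and maximal changes were compared with vehicle by Dunnett's t test.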

Rattus norvegicus [2] = test: Maximal change in mean arterial blood pressure (MABP) measured as % change from pretreatment value at dose of 10 mg/kg in SHR; format: functional; procedure, shortened: as §1
[3] = target: Beta-1 adrenergic receptor (Cavia porcellus) (UniProt B0FL73); test: Beta-1 adrenergic receptor ISA (intrinsic sympathomimetic activity)using the guinea pig right atria was measured as % increase of positive chronotropic effect (basal spontaneous beating rate) at 1x10E-7 M
Chain of Beta-1 adrenergic receptor (Cavia porcellus) (B0FL73 1-467): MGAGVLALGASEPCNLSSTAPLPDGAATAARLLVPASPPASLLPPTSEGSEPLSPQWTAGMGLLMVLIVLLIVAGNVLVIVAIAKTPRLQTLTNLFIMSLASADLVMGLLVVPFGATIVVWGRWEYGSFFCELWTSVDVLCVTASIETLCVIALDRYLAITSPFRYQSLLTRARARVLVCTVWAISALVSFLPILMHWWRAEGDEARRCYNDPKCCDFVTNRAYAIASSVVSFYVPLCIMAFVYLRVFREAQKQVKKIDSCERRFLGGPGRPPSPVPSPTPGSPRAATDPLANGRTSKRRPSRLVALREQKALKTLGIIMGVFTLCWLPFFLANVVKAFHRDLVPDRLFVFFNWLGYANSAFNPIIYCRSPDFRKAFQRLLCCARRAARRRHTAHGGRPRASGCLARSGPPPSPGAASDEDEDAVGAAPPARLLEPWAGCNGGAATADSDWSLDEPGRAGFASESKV

[4] = target: Beta-2 adrenergic receptor (Cavia porcellus, UniProt Q8K4Z4); test: The compound was evaluated for the antagonistic activity against beta-2 adrenergic receptor.; format: functional; details: read-out: pA2 (converted)
Chain of Beta-2 adrenergic receptor (Q8K4Z4 whole entry): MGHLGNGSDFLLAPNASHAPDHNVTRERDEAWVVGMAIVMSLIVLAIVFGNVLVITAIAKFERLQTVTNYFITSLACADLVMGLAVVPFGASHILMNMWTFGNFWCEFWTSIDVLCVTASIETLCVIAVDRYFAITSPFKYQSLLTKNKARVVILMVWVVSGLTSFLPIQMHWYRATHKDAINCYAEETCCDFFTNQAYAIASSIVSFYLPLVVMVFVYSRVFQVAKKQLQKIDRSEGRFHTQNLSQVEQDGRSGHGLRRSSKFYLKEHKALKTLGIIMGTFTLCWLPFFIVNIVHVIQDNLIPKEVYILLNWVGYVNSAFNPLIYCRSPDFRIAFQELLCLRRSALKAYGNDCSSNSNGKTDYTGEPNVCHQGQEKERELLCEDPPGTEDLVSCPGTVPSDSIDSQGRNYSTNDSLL
Procedure, shortened: (§2)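 Isolated tissue suited to each receptor test, held in 10-mL organ baths of Krebs-Henseleit solution at 37 °C and gassed with 95% O2/5% CO2. Antagonism was judged by how several concentrations of test agent altered a cumulative concentration-response curve to a receptor-specific agonist.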

Rattus norvegicus [5] = test: Maximal change in mean arterial blood pressure (MABP) measured as pretreatment value at dose of 5 mg/kg in SHR; format: functional; procedure, shortened: as §1
Rattus norvegicus [6] = test: TMaximal change in heart rate (HR) measured as pretreatment value at dose of 5 mg/kg in SHR; format: functional; procedure, shortened: as §1
Rattus norvegicus [7] = test: Maximal change in heart rate (HR) measured as pretreatment value at dose of 25 mg/kg in SHR; format: functional; procedure, shortened: as §1
Rattus norvegicus [8] = test: Maximal change in heart rate (HR) measured as pretreatment value at dose of 10 mg/kg in SHR; format: functional; procedure, shortened: as §1
[9] = target: T1, Beta-1 adrenergic receptor (Cavia porcellus, UniProt B0FL73); test: The compound was evaluated for the antagonistic activity against beta-1 adrenergic receptor.; format: functional; details: read-out: pA2 (converted); procedure, shortened: as §2
T1 sequence (B0FL73 whole entry): as the sequence (B0FL73 1-467) above

Cavia porcellus [10] = species on record: Cavia porcellus; test: Beta-2-adrenoceptor ISA (intrinsic sympathomimetic activity)was measured as relaxant effect against a PGF2-alpha contracted guinea pig trachea at 1x10E-5 M; format: functional
Rattus norvegicus [11] = test: Maximal change in heart rate (HR) measured as % change from pretreatment value at dose of 5 mg/kg in SHR; format: functional; procedure, shortened: as §1
Rattus norvegicus [12] = test: Maximal change in mean arterial blood pressure (MABP) measured as pretreatment value at dose of 25 mg/kg in SHR; format: functional; procedure, shortened: as §1
[13] = target: T2, Adrenergic receptor alpha-2 (Rattus norvegicus, UniProt P22086+P19328+P22909); test: The compound was evaluated for the antagonistic activity against alpha-2 adrenergic receptor.; format: functional
T2 sequence (P22086 whole entry): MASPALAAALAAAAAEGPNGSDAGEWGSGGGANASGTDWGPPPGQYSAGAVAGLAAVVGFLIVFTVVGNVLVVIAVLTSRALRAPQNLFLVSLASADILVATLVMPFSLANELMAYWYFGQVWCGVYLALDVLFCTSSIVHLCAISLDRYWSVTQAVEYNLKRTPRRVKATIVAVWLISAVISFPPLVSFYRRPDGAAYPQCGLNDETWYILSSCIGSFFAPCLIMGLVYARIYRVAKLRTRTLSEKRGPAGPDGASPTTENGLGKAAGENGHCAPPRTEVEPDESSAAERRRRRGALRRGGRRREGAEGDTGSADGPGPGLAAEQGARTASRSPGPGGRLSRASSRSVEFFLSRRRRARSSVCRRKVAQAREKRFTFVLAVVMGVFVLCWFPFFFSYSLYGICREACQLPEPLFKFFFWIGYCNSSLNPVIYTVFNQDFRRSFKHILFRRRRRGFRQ
T2 sequence (P19328 whole entry): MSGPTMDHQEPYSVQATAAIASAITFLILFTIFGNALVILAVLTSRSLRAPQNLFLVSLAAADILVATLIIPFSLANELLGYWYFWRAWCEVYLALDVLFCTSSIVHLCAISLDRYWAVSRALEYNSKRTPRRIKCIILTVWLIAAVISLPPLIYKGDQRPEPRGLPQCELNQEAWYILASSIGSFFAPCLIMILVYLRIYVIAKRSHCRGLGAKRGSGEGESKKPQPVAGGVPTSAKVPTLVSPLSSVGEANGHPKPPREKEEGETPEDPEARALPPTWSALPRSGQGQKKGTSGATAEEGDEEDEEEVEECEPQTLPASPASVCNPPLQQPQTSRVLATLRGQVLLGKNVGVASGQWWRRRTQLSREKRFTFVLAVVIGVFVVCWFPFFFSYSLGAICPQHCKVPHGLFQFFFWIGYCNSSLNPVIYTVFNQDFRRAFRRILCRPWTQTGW
T2 sequence (P22909 whole entry): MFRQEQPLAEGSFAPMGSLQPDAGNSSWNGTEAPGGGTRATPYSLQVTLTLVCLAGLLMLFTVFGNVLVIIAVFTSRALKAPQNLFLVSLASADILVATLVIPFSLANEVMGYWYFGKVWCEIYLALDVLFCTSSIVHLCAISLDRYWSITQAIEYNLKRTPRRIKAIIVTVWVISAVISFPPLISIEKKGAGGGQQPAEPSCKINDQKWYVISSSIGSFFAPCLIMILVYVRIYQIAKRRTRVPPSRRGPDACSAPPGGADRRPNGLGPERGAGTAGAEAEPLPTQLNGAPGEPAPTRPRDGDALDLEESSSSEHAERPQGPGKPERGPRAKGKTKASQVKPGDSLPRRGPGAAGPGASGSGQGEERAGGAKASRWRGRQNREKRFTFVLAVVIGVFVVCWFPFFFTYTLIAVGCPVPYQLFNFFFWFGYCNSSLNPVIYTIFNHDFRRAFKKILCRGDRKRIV

Rattus norvegicus [14] = test: Maximal change in mean arterial blood pressure (MABP) measured as % change from pretreatment value at dose of 5 mg/kg in SHR; format: functional; procedure, shortened: as §1
Rattus norvegicus [15] = test: Maximal change in heart rate (HR) measured as % change from pretreatment value at dose of 25 mg/kg in SHR; format: functional; procedure, shortened: as §1
Rattus norvegicus [16] = test: Maximal change in mean arterial blood pressure (MABP) measured as % change from pretreatment value at dose of 25 mg/kg; format: functional; procedure, shortened: as §1
Rattus norvegicus [17] = test: Maximal change in mean arterial blood pressure (MABP) measured as pretreatment value at dose of 10 mg/kg in SHR; format: functional; procedure, shortened: as §1
[18] = target: T1, Beta-1 adrenergic receptor; test: The compound was evaluated for the antagonistic activity against beta-1 adrenergic receptor; format: functional; details: read-out: pA2 (converted); procedure, shortened: as §2
Rattus norvegicus [19] = test: Maximal change in heart rate (HR) measured as % change from pretreatment value at dose of 5 mg/kg; format: functional; procedure, shortened: as §1
Rattus norvegicus [20] = test: Maximal change in heart rate (HR) measured as % change from pretreatment value at dose of 100 mg/kg in SHR; format: functional; procedure, shortened: as §1
Rattus norvegicus [21] = test: Maximal change in mean arterial blood pressure (MABP) measured as % change from pretreatment value at dose of 25 mg/kg in SHR; format: functional; procedure, shortened: as §1
Rattus norvegicus [22] = test: Maximal change in mean arterial blood pressure (MABP) measured as % change from pretreatment value at dose of 100 mg/kg in SHR; format: functional; procedure, shortened: as §1
[23] = target: Alpha-1 adrenergic receptor; test: The compound was evaluated for the antagonistic activity against alpha-1 adrenergic receptor.; details: read-out: pA2 (converted)
Rattus norvegicus [24] = test: Maximal change in mean arterial blood pressure (MABP) measured as % change from pretreatment value at dose of 2.5 mg/kg in SHR; format: functional; procedure, shortened: as §1
Rattus norvegicus [25] = test: Maximal change in heart rate (HR) measured as % change from pretreatment value at dose of 25 mg/kg; format: functional; procedure, shortened: as §1
Rattus norvegicus [26] = test: Maximal change in heart rate (HR) measured as pretreatment value at dose of 100 mg/kg in SHR; format: functional; procedure, shortened: as §1
Rattus norvegicus [27] = test: Maximal change in heart rate (HR) measured as % change from pretreatment value at dose of 2.5 mg/kg; format: functional; procedure, shortened: as §1
Rattus norvegicus [28] = test: Maximal change in heart rate (HR) measured as pretreatment value at dose of 1 mg/kg in SHR; format: functional; procedure, shortened: as §1
Rattus norvegicus [29] = test: Maximal change in mean arterial blood pressure (MABP) measured as pretreatment value at dose of 1 mg/kg in SHR; format: functional; procedure, shortened: as §1
Rattus norvegicus [30] = test: Maximal change in mean arterial blood pressure (MABP) measured as % change from pretreatment value at dose of 1 mg/kg in SHR; format: functional; procedure, shortened: as §1
Rattus norvegicus [31] = test: Maximal change in mean arterial blood pressure (MABP) measured as pretreatment value at dose of 100 mg/kg in SHR; format: functional; procedure, shortened: as §1
Rattus norvegicus [32] = test: Maximal change in heart rate (HR) measured as % change from pretreatment value at dose of 1 mg/kg in SHR; format: functional; procedure, shortened: as §1
Rattus norvegicus [33] = test: Maximal change in heart rate (HR) measured as pretreatment value at dose of 2.5 mg/kg in SHR; format: functional; procedure, shortened: as §1
Cavia porcellus [34] = species on record: Cavia porcellus; test: Beta-2-adrenoceptor ISA (intrinsic sympathomimetic activity)was measured as relaxant effect against a PGF2-alpha contracted guinea pig trachea at 3x10E -7 M; format: functional
Rattus norvegicus [35] = test: Maximal change in heart rate (HR) measured as pretreatment value at dose of 5 mg/kg in SHR; format: functional; procedure, shortened: as §1
Rattus norvegicus [36] = test: Maximal change in mean arterial blood pressure (MABP) measured as pretreatment value at dose of 2.5 mg/kg in SHR; format: functional; procedure, shortened: as §1

Change [3]: 0% | Kb [4]: 39.8 nM | Kb [9]: 31.6 nM | pA2 [13]: < 5
Structure (SMILES): CC(CCc1ccccc1)NCC(O)c1ccc(O)c(C(N)=O)c1 (stereo unspecified) [LABETALOL]
Change (Rattus norvegicus [1]): -23% | Change (Rattus norvegicus [2]): -25% | MABP (Rattus norvegicus [5]): 161 mmHg | HR (Rattus norvegicus [6]): 424 beats min-1 | HR (Rattus norvegicus [7]): 437 beats min-1 | HR (Rattus norvegicus [8]): 457 beats min-1 | Change (Cavia porcellus [10]): 62% | Change (Rattus norvegicus [11]): -15% | MABP (Rattus norvegicus [12]): 163 mmHg | Change (Rattus norvegicus [14]): -14% | Change (Rattus norvegicus [15]): -27% | Change (Rattus norvegicus [16]): -31% | MABP (Rattus norvegicus [17]): 158 mmHg

Kb [18]: 39.8 nM | Kb [4]: 50.1 nM | pA2 [13]: 5.4 | Kb [23]: 251 nM
Structure (SMILES): CC(CCc1ccccc1)NCC(O)c1cc(C(N)=O)c2[nH]ccc2c1 (stereo unspecified)
Change (Rattus norvegicus [1]): -15% | Change (Rattus norvegicus [2]): -40% | Change (Rattus norvegicus [19]): -12% | Change (Rattus norvegicus [20]): -26% | MABP (Rattus norvegicus [5]): 176 mmHg | Change (Rattus norvegicus [21]): -47% | HR (Rattus norvegicus [7]): 426 beats min-1 | HR (Rattus norvegicus [8]): 430 beats min-1 | Change (Rattus norvegicus [22]): -45% | MABP (Rattus norvegicus [12]): 183 mmHg | Change (Rattus norvegicus [14]): -32% | Change (Rattus norvegicus [24]): -25% | Change (Rattus norvegicus [25]): -18% | HR (Rattus norvegicus [26]): 425 beats min-1 | Change (Rattus norvegicus [27]): -10% | HR (Rattus norvegicus [28]): 442 beats min-1 | MABP (Rattus norvegicus [29]): 171 mmHg | Change (Rattus norvegicus [30]): -9% | MABP (Rattus norvegicus [31]): 178 mmHg | Change (Rattus norvegicus [32]): -3% | HR (Rattus norvegicus [33]): 419 beats min-1 | MABP (Rattus norvegicus [17]): 166 mmHg | Change (Cavia porcellus [34]): 89% | HR (Rattus norvegicus [35]): 439 beats min-1 | MABP (Rattus norvegicus [36]): 176 mmHg
